Experimental findings from PMC2764440 (Nucleic Acids Research, 2009) are described below.

One series relates to CD4+ T-cells. Kind of series: T-cell proliferation assay. To be noted: 1-MT 0.75 mM. It is filed as cell-based, mouse. In short, it runs like this:
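CD4+ responder T cells from C3H mouse spleens (10^5/well, anti-CD3/CD28 bead-stimulated) were co-cultured 3 days with 5 × 10^4 mitomycin C-treated (40 µg/ml, 30 min) MCEC. The MCEC were untransfected or transfected with test peptide carrying IDO or GFP plasmid, with or without 0.75 mM final 1-methyl-dl-tryptophan. [3H]thymidine (1 µCi/well) was added and incorporation was counted 16 h later.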

In series [1] the test system is MCEC. Kind of series: Inhibitor studies: uptake of F complexes. It is filed as cell-based. To be noted: Mus musculus, read-out: reduction (inhibition) of uptake of F complexes. In short, it runs like this:
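Mouse corneal endothelial cells (MCEC; DMEM, 10% FBS, full serum) were seeded at 2.2 × 10^5/well one day before. Complexes of test peptide with Cy5-labelled luciferase plasmid were formed in 10 mM phosphate buffer pH 7.0, added with inhibitor at non-toxic working levels, and incubated 3 h at 37°C. Cells were washed, trypsinised and read by flow cytometry (mean fluorescence, 10 000 gated cells), relative to vehicle (DMSO or water) = 100%.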

Series [2] has as its system MCEC. Kind of series: Inhibitor studies: luciferase gene expression mediated by F complexes. It counts as cell-based, mouse.

Take `Cn1cc(CC(N)C(=O)O)c2ccccc21` (racemic) [1-MT, 1-methyl-DL-tryptophan]: the “effect on the inhibition of T-cell proliferation by IDO-transfected MCEC” value in the series with CD4+ T-cells was “reversed”. With `C=C1[C@@H](C)[C@H]2[C@H](Cc3ccccc3)NC(=O)[C@]23[C@H](OC(C)=O)/C=C/[C@@](C)(O)C(=O)[C@@H](C)C/C=C/[C@H]3[C@@H]1O` [cytochalasin, cytochalasin D], the inhibition (usually the share of the control response that was lost under treatment) at 5 µg/mL in the series with MCEC [1] amounted to 58.5%. Regarding `CCN(c1nc(N)c(C(=O)NC(=N)N)nc1Cl)C(C)C` [EIPA, 5-(N-ethyl-N-isopropyl)amiloride], in the series on MCEC [1], the inhibition at 25 µg/mL is 32.9%. As for `COC(=O)Nc1nc2ccc(C(=O)c3cccs3)cc2[nH]1` [nocodazole], the “increase of gene expression mediated by F complexes” value in the series on MCEC [2] (nocodazole 4.5 µg/ml, N/P 20, luciferase 72 h later, relative to vehicle control) is recorded as 2.35 times. Moreover, in the series with MCEC [1], the inhibition at 4.5 µg/mL turned out to be 58.2%. Take `O=C(N/N=C/c1ccc(O)c(O)c1)c1cc2ccccc2cc1O` [dynasore]: the “toxicity during the longer incubation period used for gene expression assays” value in the series with MCEC [2] (dynasore 6.8 µg/ml, MCEC) is reported as “pronounced toxicity”. Besides, in the series with MCEC [1], the inhibition at 6.8 µg/mL was 64.7%.

`CCCCC[C@@H](O)[C@H]1C(=O)O[C@H](C)[C@@H](O)/C=C/C=C/C=C/C=C/C=C(\C)[C@@H](O)C[C@H](O)C[C@H](O)C[C@H](O)C[C@H](O)C[C@H](O)C[C@@H]1O` [Filipin, filipin III]: the inhibition at 1 µg/mL in the series with MCEC [1] worked out at 48.6%.
